Source: PubChem
IDH1 R132H inh: inhibitors of IDH1 R132H reductase, primary screen, biochemical, plate reader, single point. hit rate 0.18% among 70,000. inhibition, % at 10 µM. diaphorase/resazurin fluorescence, 60 min. Isocitrate dehydrogenase [NADP] cytoplasmic (Homo sapiens), O75874; in the data active = inhibition above about 34%; inconclusive = no clear call, values can overlap the other calls; inactive = below about 11%;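 note: 0% = DMSO and 100% = no enzyme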
Target sequence (O75874 whole entry R132H): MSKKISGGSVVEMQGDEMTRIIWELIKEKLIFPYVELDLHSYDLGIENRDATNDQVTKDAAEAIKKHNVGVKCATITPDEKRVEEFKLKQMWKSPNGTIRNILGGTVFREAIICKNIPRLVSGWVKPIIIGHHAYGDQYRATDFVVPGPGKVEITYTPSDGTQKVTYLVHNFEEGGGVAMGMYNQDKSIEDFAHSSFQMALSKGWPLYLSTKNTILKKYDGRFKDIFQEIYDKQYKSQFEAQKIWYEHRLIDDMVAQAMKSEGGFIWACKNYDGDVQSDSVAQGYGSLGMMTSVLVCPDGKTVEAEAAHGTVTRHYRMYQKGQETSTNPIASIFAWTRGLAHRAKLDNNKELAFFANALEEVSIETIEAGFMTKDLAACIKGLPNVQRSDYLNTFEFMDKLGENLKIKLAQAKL
T cruzi growth-1: T. cruzi intracellular proliferation inhibitors, primary screen, cell-based, beta-gal Tulahuen parasites, NIH3T3 host, luminescence | T. cruzi beta-gal in NIH3T3, GalScreen luminescence, 90 h | inhibition, % at 8.34 µM | hit rate 5.9% among 77,000;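 active = mean inhibition above about 93%, with at least 55% of replicates each passing it, limit read from the data, passing the limit was not always enough; inconclusive = only one of those two conditions holds; inactive = neither condition holds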
KDM4C inh: inhibitors of GASC-1 (KDM4C) histone demethylase, primary screen, biochemical, single concentration HTS | Lysine-specific demethylase 4C (Homo sapiens), Q9H3R0 | hit rate 0.15% among 96,000 | inhibition, % at 12.5 µM | GST-KDM4C 2-372, H3K9me3 peptide, LANCE TR-FRET | AID 720574, 2013;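 active = mean replicate inhibition above about 25%, with at least 55% of replicates also reaching it, limit read from the data, passing the limit was not always enough; inconclusive = only one of those two conditions met; inactive = neither condition met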
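Test system: N-terminal GST-fused human GASC-1 (KDM4C) fragment, residues 2-372; quantity: GASC-1 enzyme at 10 nM final in reaction; dosing: single dose; schedule: 30 min demethylation and 1 h detection at room temperature; signal: LANCE TR-FRET, excitation 340 nm, emissions 618 and 671 nm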
Pf Dd2 growth: P. falciparum Dd2 growth inhibitors, primary screen, SYBR Green fluorescence, single dose replicates; AID 1159554, 2015; activity change, % at 10 µM; hit rate 2.3% among 94,000; 72 h; active compounds read low; in the data active = activity change below about -80%; inconclusive = no clear call, values can overlap the other calls
T cruzi growth-2: T. cruzi intracellular proliferation inhibitors, confirmation, cell-based, NIH3T3 host, beta-gal parasite, luminescence, cherry-pick; shares compounds with T cruzi growth-1; T. cruzi beta-gal in NIH3T3, GalScreen luminescence, 90 h; inhibition, % at 8.35 µM; hit rate 72% among 5,600;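 active = mean replicate inhibition above about 95% and at least 55% of replicates individually reaching it, limit read from the data; inconclusive = only one of the two criteria is met; inactive = neither criterion is met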
T cruzi growth-3: inhibitors of intracellular T. cruzi replication, confirmation, NIH3T3 host cells, beta-gal parasites, cherry-pick, set 2; inhibition, % at 2.09 µM; shares compounds with T cruzi growth-1; hit rate 21% among 5,600; AID 651740, 2012; T. cruzi beta-gal in NIH3T3, GalScreen luminescence, 90 h;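 active = mean inhibition above about 95%, with at least 55% of replicates also reaching it, limit read from the data; inconclusive = meets just one of the two conditions; inactive = meets neither condition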;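 note: plate controls were neutral control median for no effect and positive control median for full effect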
3T3 cytotox: cytotoxicity in mouse NIH/3T3 fibroblasts, confirmation, cytotoxicity control for T. cruzi proliferation inhibitor project, cell-based, cherry-pick, single point. shares compounds with T cruzi growth-1. cytotoxicity (signal decrease), % at 8.35 µM. NIH/3T3 viability, CellTiter-Glo ATP luminescence, 90 h. hit rate 14% among 5,600;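 active = mean signal decrease across replicates above about 35% based on untreated-well scatter, with enough replicates individually passing, limit read from the data; inconclusive = no rule stated though some were filed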;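 note: 0% = median of neutral control wells and 100% = median of positive control wells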
NIH3T3 tox 2: NIH/3T3 fibroblast cytotoxicity, confirmation, cytotoxicity control, cell-based, cherry-pick, single point, set 2 | NIH/3T3 viability, CellTiter-Glo ATP luminescence, 90 h | hit rate 56% among 5,600 | AID 651744, 2012 | shares compounds with T cruzi growth-1 | inhibition, % at 24.9 µM;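 active = mean loss of cell viability signal at or above a set limit, and enough replicates individually reaching it; inconclusive = meets only the mean limit or only the replicate share; inactive = meets neither condition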;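 note: 0% = median of neutral control wells and 100% = median of positive control wells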
Starred values were filed as active, the others as inactive. Rows were chosen to be rich in hits. Some 5.9% of all compounds tested hit in one or more screens of this group.

Results for CNC[C@@H]1OCCCC[C@@H](C)Oc2ccc(NC(=O)Nc3ccc(C(F)(F)F)cc3)cc2C(=O)N([C@@H](C)CO)C[C@H]1C ?
T cruzi growth-1: inconclusive; KDM4C inh: -0.1; Pf Dd2 growth: -9.6; T cruzi growth-2: 15.5; T cruzi growth-3: 12.4; 3T3 cytotox: 16.8; NIH3T3 tox 2: 0.6

Results for C[C@H]1CN([C@@H](C)CO)C(=O)c2cccc(NC(=O)c3nc4ccccc4s3)c2O[C@@H]1CN(C)C(=O)Nc1ccc(C(F)(F)F)cc1 ?
T cruzi growth-1: 82.0; KDM4C inh: -0.4; Pf Dd2 growth: -55.6

How did C[C@@H]1CCCCO[C@@H](CN(C)C(=O)C2CCCCC2)[C@@H](C)CN([C@H](C)CO)C(=O)c2cc(NC(=O)Nc3ccc(F)cc3)ccc2O1 do in these assays?
T cruzi growth-1: 11.6; KDM4C inh: 1.2; Pf Dd2 growth: -49.1

Results for CCC1(C)Cc2c(sc3nnn(CC(=O)Nc4ccc(OC)cc4OC)c(=O)c23)CO1 (stereo not drawn) ?
IDH1 R132H inh: -0.1

Results for CC(=O)NC[C@@H]1[C@H](c2ccccc2)[C@H](CO)N1C(=O)Cc1cccnc1 ?
T cruzi growth-1: inconclusive; KDM4C inh: -1.0; Pf Dd2 growth: -0.6; T cruzi growth-2: -5.3; T cruzi growth-3: -15.4; 3T3 cytotox: 0.2; NIH3T3 tox 2: -15.7

What do the screens show for `C[C@H]1CN([C@@H](C)CO)S(=O)(=O)c2ccc(C#CCN(C)C)cc2O[C@@H]1CN(C)Cc1ccc2c(c1)OCO2`?
IDH1 R132H inh: 0.5; T cruzi growth-1: 106.9*; KDM4C inh: 6.2; Pf Dd2 growth: -37.2; T cruzi growth-2: 107.0*; T cruzi growth-3: 88.1; 3T3 cytotox: 29.1; NIH3T3 tox 2: 105.5*

What do the screens show for `C[C@@H]1CN([C@H](C)CO)C(=O)c2cc(C#Cc3ccccc3)cnc2O[C@@H]1CN(C)C(=O)c1ccccn1`?
IDH1 R132H inh: 0.5; T cruzi growth-1: 52.9; KDM4C inh: 1.3; Pf Dd2 growth: -0.2

Results for C[C@H](CO)N1C[C@H](C)[C@H](CN(C)S(=O)(=O)c2ccccc2)OCCCC[C@H](C)Oc2ccc(N(C)C)cc2C1=O ?
IDH1 R132H inh: 0.2; T cruzi growth-1: 33.7; KDM4C inh: 1.2; Pf Dd2 growth: -38.4

How did CN1CCCCN2[C@H](CO)[C@H](c3ccc(-c4cccnc4)cc3)[C@@H]2C1 do in these assays?
T cruzi growth-1: inconclusive; KDM4C inh: -0.2; Pf Dd2 growth: -64.2; T cruzi growth-2: 75.7; T cruzi growth-3: 32.5; 3T3 cytotox: 2.0; NIH3T3 tox 2: -12.6

How did C[C@@H]1CN([C@@H](C)CO)C(=O)c2cc(/C=C/c3ccccc3)cnc2O[C@@H]1CN(C)Cc1ccc2c(c1)OCO2 do in these assays?
IDH1 R132H inh: -1.7; T cruzi growth-1: 104.1*; KDM4C inh: -1.0; Pf Dd2 growth: -78.1; T cruzi growth-2: 103.3*; T cruzi growth-3: 71.8; 3T3 cytotox: 17.9; NIH3T3 tox 2: 104.5*

How did Cc1cc(I)ccc1NC(=O)CN(c1ccc(Cl)c(Cl)c1)S(C)(=O)=O do in these assays?
IDH1 R132H inh: -0.1

How did C[C@@H]1CN([C@H](C)CO)C(=O)Cc2cc(NS(=O)(=O)c3ccc(Cl)cc3)ccc2O[C@H]1CN(C)Cc1ccc(C(=O)Nc2ccccc2N)cc1 do in these assays?
KDM4C inh: -1.4; Pf Dd2 growth: -40.9

What do the screens show for `O=C(CCn1cnc2ccccc2c1=O)Nc1ccc(F)cc1`?
IDH1 R132H inh: -0.5

Results for COc1cccc(C#Cc2ccc([C@H]3[C@H](C#N)N(C(=O)C4CC4)[C@H]3CO)cc2)c1 ?
T cruzi growth-1: 104.4*; KDM4C inh: -4.4; Pf Dd2 growth: -39.2; T cruzi growth-2: 106.2*; T cruzi growth-3: 76.0; 3T3 cytotox: 5.8; NIH3T3 tox 2: 42.1*

Results for COc1cccc(NC(=O)N(C)C[C@H]2Oc3ncc(C#Cc4ccccc4)cc3C(=O)N([C@H](C)CO)C[C@H]2C)c1 ?
T cruzi growth-1: 95.5; Pf Dd2 growth: -32.3

What do the screens show for `C[C@H]1CN([C@@H](C)CO)C(=O)c2cc(/C=C/c3ccccc3)cnc2O[C@@H]1CN(C)Cc1ccccc1`?
IDH1 R132H inh: -0.4; T cruzi growth-1: 105.6*; KDM4C inh: -0.4; Pf Dd2 growth: -58.6; T cruzi growth-2: 108.6*; T cruzi growth-3: 79.4; 3T3 cytotox: 23.6; NIH3T3 tox 2: 102.9*

What do the screens show for `Cc1cccc(OCC(=O)Nc2ccccc2N2CCN(S(C)(=O)=O)CC2)c1C`?
IDH1 R132H inh: 0.4

Results for CCN(CC)S(=O)(=O)c1ccc(OC)c(NC(=O)c2cc3ccccc3oc2=O)c1 ?
IDH1 R132H inh: -0.2

What do the screens show for `C[C@H](CO)N1C[C@H](C)[C@@H](CN(C)C(=O)C2CCCCC2)OCCCC[C@H](C)Oc2ccc(NC(=O)Nc3ccc(C(F)(F)F)cc3)cc2C1=O`?
IDH1 R132H inh: 2.2; T cruzi growth-1: 120.2*; KDM4C inh: 0.2; Pf Dd2 growth: -28.2; T cruzi growth-2: 97.4*; T cruzi growth-3: 109.9*; 3T3 cytotox: 4.3; NIH3T3 tox 2: 18.5

How did Cc1ccc(S(=O)(=O)N(C)C[C@H]2Oc3c(NC(=O)Nc4ccccc4)cccc3C(=O)N([C@H](C)CO)C[C@H]2C)cc1 do in these assays?
IDH1 R132H inh: 0.3; T cruzi growth-1: 100.8*; KDM4C inh: -0.1; Pf Dd2 growth: -36.9; T cruzi growth-2: inconclusive; T cruzi growth-3: 19.8; 3T3 cytotox: 5.9; NIH3T3 tox 2: 47.8*

How did COc1ccc(S(=O)(=O)N(C)CC(=O)Nc2ccccc2Br)cc1C do in these assays?
IDH1 R132H inh: 0.4

How did C[C@H](CO)N1C[C@H](C)[C@@H](CN(C)Cc2ccc3c(c2)OCO3)Oc2ccc(NC(=O)C3CCCCC3)cc2CC1=O do in these assays?
IDH1 R132H inh: 1.4; T cruzi growth-1: 100.1*; KDM4C inh: 1.7; Pf Dd2 growth: -50.9; T cruzi growth-2: 103.0*; T cruzi growth-3: 70.3; 3T3 cytotox: 4.6; NIH3T3 tox 2: 28.2*

What do the screens show for `COc1ccccc1CNC(=O)C[C@H]1CC[C@@H]2[C@H](COC[C@H](O)CN2Cc2cccc(-c3ccncc3)c2)O1`?
T cruzi growth-1: 120.7*; KDM4C inh: 3.2; T cruzi growth-2: 102.4*; T cruzi growth-3: 93.9; 3T3 cytotox: 23.5; NIH3T3 tox 2: 25.0*

Results for C[C@@H]1CN([C@H](C)CO)C(=O)Cc2cc(NS(=O)(=O)c3ccc(Cl)cc3)ccc2O[C@H]1CN(C)Cc1ccc(Cl)c(Cl)c1 ?
IDH1 R132H inh: 0.2; T cruzi growth-1: 97.1*; KDM4C inh: -3.1; Pf Dd2 growth: 10.0; T cruzi growth-2: 107.5*; T cruzi growth-3: 107.2*; 3T3 cytotox: -0.9; NIH3T3 tox 2: 102.5*

Results for COC(=O)c1cc(NC(=O)CSc2nnc(-c3ccccc3O)n2-c2ccccc2)ccc1Cl ?
IDH1 R132H inh: 0.3
